“Also recorded” adds a separate entry of the source. Ends that are not written are not given here.
B1: GST-talin head: human talin 2 head (aa 1–438) expressed as GST fusion protein (protein)
chain: MVALSLKICVRHCNVVKTMQFEPSTAVYDACRVIRERVPEAQTGQASDYGLFLSDEDPRKGIWLEAGRTLDYYMLRNGDILEYKKKQRPQKIRMLDGSVKTVMVDDSKTVGELLVTICSRIGITNYEEYSLIQETIEEKKEEGTGTLKKDRTLLRDERKMEKLKAKLHTDDDLNWLDHSRTFREQGVDENETLLLRRKFFYSDQNVDSRDPVQLNLLYVQARDDILNGSHPVSFEKACEFGGFQAQIQFGPHVEHKHKPGFLDLKEFLPKEYIKQRGAEKRIFQEHKNCGEMSEIEAKVKYVKLARSLRTYGVSFFLVKEKMKGKNKLVPRLLGITKDSVMRVDEKTKEVLQEWPLTTVKRWAASPKSFTLDFGEYQESYYSVQTTEGEQISQLIAGYIDIILKKKQSKDRFGLEGDEESTMLEESVSPKKSTILQQQ
modifications: left off: GST, end not stated, kept

Assays:
talin = test: GST-PIPKIγ tail pull-down, rat brain extract; format: binding; conditions: rat brain protein extracts; Western blot and Coomassie blue, Fig. 1 A, B
Summary of the method: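 Bait: human PIPKIγ tail (aa 635–662) expressed as a GST fusion and purified, with GST alone as control. Used for affinity pull-down from lamprey spinal cord or rat brain extracts. Bound proteins were run on protein gels, then Coomassie blue stained or Western blotted with anti-talin antibody TD77.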

[1] = target: PIPKIγ (90-kD protein doublet); test: GST-talin head pull-down, lamprey extract; format: binding; conditions: Western blot with anti-PIPKIγ antibody, Fig. 1 E
Summary of the method: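 Bait: human talin 2 head (aa 1–438) expressed as a GST fusion and purified, with GST alone as control. Used for affinity purification from lamprey extract alongside a load lane. Eluates were Western blotted with an in-house anti-PIPKIγ antibody to detect the 90-kD doublet.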

[2] = tested on: lamprey reticulospinal synapses; test: EM of stimulated synapses in microinjected axons; format: cell-based, lamprey (Ichthyomyzon unicuspis); conditions: GST-talin head-injected axons, estimated 0.5–2.5 μM; Fig. 5

Row | Molecule | affinity purification of talin (in words) (talin) | affinity purification of PIPKIγ 90-kD doublet (in words) [1] | clathrin-mediated endocytosis at stimulated synapses (in words) [2]
1 | GST-PIPKIγ tail: GST fusion protein of human PIPKIγ tail (aa 635–662), the 28-aa COOH-terminal tail ({GST}-ATDIYFPTDERSWVYSPLHYSAQAPPAS) | purification of the upper talin band; also recorded: Talin was the only major band retained | – | –
2 | B1 | – | specifically affinity purified | a perturbation of clathrin-mediated endocytosis at synapses similar to that observed with PIPK pep

Reference: paper PMC2172527 (The Journal of Cell Biology, 2004)
